# From ChEMBL document CHEMBL3992520, “Development of the First Two-Pore Domain Potassium Channel TWIK-Related K+ Channel 1-Selective Agonist Possessing in Vivo Antinociceptive Activity” (J Med Chem, 2017)
# What was measured:
# Mus musculus [1] = assay: Antinociceptive activity in CD1 mouse assessed as increase in thermal-stimulus induced paw withdrawal latency at 60 mg/kg, sc measured after 45 mins by hot plate method relative to control; type: functional
# Outline: (§1)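 Male CD1 mice (20-25 g), n=8 per group, given 60 mg/kg s.c. After 5 min acclimatization on a plate at room temperature, mice were placed on a 52 °C hotplate. Latency to forepaw or hindpaw licking or hindpaw flicking was recorded, with a 30 s cut-off. Latency was taken after two consecutive stable baselines, then 30 and 45 min post-dose. Effect = (postdrug − predrug latency)/predrug latency ×100.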
# [2] = target: T1, Potassium channel subfamily K member 2 (Homo sapiens) (UniProt O95069); assay: Agonist activity at human TREK1 expressed in HEK293 cells assessed as increase in K+ current at 100 uM measured at +60 mV by whole-cell patch clamp method relative to control; type: cell-based
# T1 sequence (whole entry): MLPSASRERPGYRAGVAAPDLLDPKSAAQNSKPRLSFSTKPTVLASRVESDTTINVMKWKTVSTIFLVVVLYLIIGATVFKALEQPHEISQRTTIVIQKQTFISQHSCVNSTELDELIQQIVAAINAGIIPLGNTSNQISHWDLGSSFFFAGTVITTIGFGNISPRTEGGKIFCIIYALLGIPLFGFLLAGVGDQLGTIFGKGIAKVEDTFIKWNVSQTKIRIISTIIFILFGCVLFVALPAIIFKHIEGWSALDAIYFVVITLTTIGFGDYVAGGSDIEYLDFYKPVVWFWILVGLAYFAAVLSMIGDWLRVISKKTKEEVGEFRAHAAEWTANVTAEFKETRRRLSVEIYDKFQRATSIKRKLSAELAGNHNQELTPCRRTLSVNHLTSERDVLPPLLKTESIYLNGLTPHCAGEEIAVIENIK
# Outline: (§2)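 Human TREK-1 (kcnk2) in pIRES2-eGFP was stably expressed in HEK-293 cells under G418 selection, and cells were used 4–48 h after plating. Bath (mM): 140 NaCl, 10 TEA-Cl, 5 KCl, 3 MgCl2, 1 CaCl2, 10 HEPES, pH 7.4. Pipette (mM): 155 KCl, 3 MgCl2, 5 EGTA, 10 HEPES, pH 7.2. Holding was −80 mV, with a step to −100 mV then a 400 ms ramp to +60 mV every 5 s. Read-out was the ratio Imax/I0 taken from I/V curves. Stocks were 20 mM in DMSO.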
# Liver [3] = assay: Drug level in rat liver microsomes treated with at 40 mM (E)-ethyl 2-cyano-3-(3,4-dihydroxyphenyl)acrylate measured after 24 hrs by HPLC analysis; type: ADME, microsome; settings: 40000 µM
# Outline: (§3)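 Incubation mix: rat liver microsomes (20 mg/mL stock), phosphate buffer pH 7.4 and NADPH (40 mM stock). Drug was added from a 40 mM DMSO stock. Samples were vortexed and incubated at 37 °C with stirring.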
# [4] = target: T1, Potassium channel subfamily K member 2 (Homo sapiens); assay: Agonist activity at human TREK1 expressed in xenopus oocytes assessed as increase in K+ current at 20 uM measured at 0 mV by double microelectrode method relative to control; type: cell-based
# Mus musculus [5] = assay: Antinociceptive activity in CD1 mouse assessed as increase in thermal-stimulus induced paw withdrawal latency at 60 mg/kg, sc measured after 30 mins by hot plate method relative to control; type: functional; outline: as §1
# Mus musculus [6] = assay: Antinociceptive activity in CD1 mouse assessed as inhibition of acetic acid-induced writhes at 10 mg/kg, sc pretreated for 15 mins followed by acetic acid challenge measured within 20 mins relative to control; type: functional
# Outline: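 Male CD1 mice (20-25 g), n=8 per group, dosed at 10 mg/kg s.c. or with vehicle (5% Tween 80 in 0.9% saline). Dosing was 15 min before i.p. 0.6% acetic acid (10 mL/kg). Abdominal writhes were counted for 20 min. Effect = (mean control writhes − mean test writhes)/mean control writhes ×100.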
# Liver [7] = assay: Drug metabolism in rat liver microsomes assessed as (E)-2-cyano-3-(furan-3-yl)acrylic acid formation at 40 mM in presence of NADPH-cofactor measured after 24 hrs by HPLC analysis; type: ADME, microsome; settings: 40000 µM; outline: as §3
# [8] = Half life in rat liver microsomes at 40 mM in presence of NADPH-cofactor by HPLC analysis; type: ADME, microsome
# [9] = target: T2, Potassium channel subfamily K member 4 (Homo sapiens) (UniProt Q9NYG8); assay: Agonist activity at TRAAK (unknown origin) expressed in HEK293 cells assessed as increase in K+ current at 10 uM measured at +60 mV by whole-cell patch clamp method relative to control; type: cell-based
# T2 sequence (whole entry): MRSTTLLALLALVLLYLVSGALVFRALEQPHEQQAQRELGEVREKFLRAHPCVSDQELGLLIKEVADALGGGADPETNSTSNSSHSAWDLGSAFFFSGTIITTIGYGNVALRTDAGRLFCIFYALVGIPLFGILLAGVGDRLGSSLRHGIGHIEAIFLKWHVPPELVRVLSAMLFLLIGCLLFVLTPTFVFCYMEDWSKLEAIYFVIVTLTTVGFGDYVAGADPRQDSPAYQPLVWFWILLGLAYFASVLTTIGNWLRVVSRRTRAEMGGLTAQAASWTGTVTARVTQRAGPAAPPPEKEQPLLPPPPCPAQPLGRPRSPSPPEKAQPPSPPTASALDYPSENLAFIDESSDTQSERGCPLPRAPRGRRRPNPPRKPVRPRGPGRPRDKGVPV
# [10] = target: T1, Potassium channel subfamily K member 2 (Homo sapiens); assay: Agonist activity at human TREK1 expressed in HEK293 cells assessed as increase in K+ current at 10 uM measured at +60 mV by whole-cell patch clamp method relative to control; type: cell-based; outline: as §2
# Mus musculus [11] = assay: Antinociceptive activity in wild-type C57Bl/6J mouse assessed as increase in thermal-stimulus induced paw withdrawal latency at 60 mg/kg, sc measured after 30 mins by hot plate method relative to control; type: functional
# Outline: (§4)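 TREK-1−/− and wild-type C57Bl/6J littermates came from heterozygous crosses, n=7. Dose was 60 mg/kg s.c. The 52 °C hotplate measured paw-lick latency, 30 s cut-off, with baseline from two stable pre-dose latencies.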
# Mus musculus [12] = assay: Antinociceptive activity in TREK1 deficient C57Bl/6J mouse assessed as increase in thermal-stimulus induced paw withdrawal latency at 60 mg/kg, sc measured after 45 mins by hot plate method relative to control; type: functional; outline: as §4
# [13] = target: T3, Potassium channel subfamily K member 10 (Homo sapiens) (UniProt P57789); assay: Agonist activity at TREK-2 (unknown origin) expressed in HEK293 cells assessed as increase in K+ current at 10 uM measured at +60 mV by whole-cell patch clamp method relative to control; type: cell-based
# T3 sequence (whole entry): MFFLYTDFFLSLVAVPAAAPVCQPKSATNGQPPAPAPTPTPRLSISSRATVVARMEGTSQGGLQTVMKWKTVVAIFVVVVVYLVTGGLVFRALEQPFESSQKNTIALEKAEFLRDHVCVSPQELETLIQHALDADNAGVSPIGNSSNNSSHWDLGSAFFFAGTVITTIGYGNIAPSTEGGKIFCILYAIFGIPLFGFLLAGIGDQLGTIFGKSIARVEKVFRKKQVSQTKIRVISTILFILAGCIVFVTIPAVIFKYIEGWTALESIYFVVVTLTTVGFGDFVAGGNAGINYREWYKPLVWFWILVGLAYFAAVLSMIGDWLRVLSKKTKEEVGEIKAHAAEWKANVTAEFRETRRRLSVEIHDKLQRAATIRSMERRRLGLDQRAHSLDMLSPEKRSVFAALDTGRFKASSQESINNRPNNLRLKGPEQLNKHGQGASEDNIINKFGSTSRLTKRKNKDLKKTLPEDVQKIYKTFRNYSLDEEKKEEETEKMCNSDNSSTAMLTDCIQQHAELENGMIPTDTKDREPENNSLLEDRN
# Mus musculus [14] = assay: Antinociceptive activity in TREK1 deficient C57Bl/6J mouse assessed as increase in thermal-stimulus induced paw withdrawal latency at 60 mg/kg, sc measured after 30 mins by hot plate method relative to control; type: functional; outline: as §4
# Mus musculus [15] = assay: Antinociceptive activity in wild-type C57Bl/6J mouse assessed as increase in thermal-stimulus induced paw withdrawal latency at 60 mg/kg, sc measured after 45 mins by hot plate method relative to control; type: functional; outline: as §4
# [16] = target: Potassium channel subfamily K member 9 (Homo sapiens) (UniProt Q9NPC2); assay: Agonist activity at TASK3 (unknown origin) expressed in HEK293 cells assessed as increase in K+ current at 10 uM measured at +60 mV by whole-cell patch clamp method relative to control; type: cell-based
# Mus musculus [17] = assay: In vivo activation of TREK1 in C57Bl/6J mouse assessed as increase in thermal-stimulus induced paw withdrawal latency at 60 mg/kg, sc measured after 30 mins by hot plate method relative to control; type: functional; outline: as §4
# Mus musculus [18] = assay: In vivo activation of TREK1 in C57Bl/6J mouse assessed as increase in thermal-stimulus induced paw withdrawal latency at 60 mg/kg, sc measured after 45 mins by hot plate method relative to control; type: functional; outline: as §4
# [19] = target: T4, Potassium channel subfamily K member 2 (Bos taurus) (UniProt Q8HY88); assay: Agonist activity at TREK1 in bovine AZF cells assessed as increase in K+ current at 40 uM by whole-cell patch clamp method relative to control; type: cell-based
# T4 sequence (whole entry): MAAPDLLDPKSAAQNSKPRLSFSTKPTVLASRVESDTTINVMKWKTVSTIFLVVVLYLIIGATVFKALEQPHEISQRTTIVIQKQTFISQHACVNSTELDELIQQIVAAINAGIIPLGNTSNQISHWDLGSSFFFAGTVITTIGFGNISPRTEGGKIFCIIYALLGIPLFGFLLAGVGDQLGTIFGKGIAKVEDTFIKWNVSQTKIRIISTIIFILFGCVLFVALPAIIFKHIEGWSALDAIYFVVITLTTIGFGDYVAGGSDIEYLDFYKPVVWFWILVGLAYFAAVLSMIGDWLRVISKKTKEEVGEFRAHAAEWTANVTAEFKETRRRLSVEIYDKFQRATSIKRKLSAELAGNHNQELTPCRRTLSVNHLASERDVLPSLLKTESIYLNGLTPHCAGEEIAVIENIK
# Liver [20] = assay: Drug metabolism in rat liver microsomes assessed as (E)-2-Cyano-3-(3,4-dihydroxyphenyl)acrylic acid formation at 40 mM in presence of NADPH-cofactor measured after 24 hrs by HPLC analysis; type: ADME, microsome; settings: 40000 µM; outline: as §3
# Sequence of Potassium channel subfamily K member 9 (Homo sapiens) (Q9NPC2 whole entry): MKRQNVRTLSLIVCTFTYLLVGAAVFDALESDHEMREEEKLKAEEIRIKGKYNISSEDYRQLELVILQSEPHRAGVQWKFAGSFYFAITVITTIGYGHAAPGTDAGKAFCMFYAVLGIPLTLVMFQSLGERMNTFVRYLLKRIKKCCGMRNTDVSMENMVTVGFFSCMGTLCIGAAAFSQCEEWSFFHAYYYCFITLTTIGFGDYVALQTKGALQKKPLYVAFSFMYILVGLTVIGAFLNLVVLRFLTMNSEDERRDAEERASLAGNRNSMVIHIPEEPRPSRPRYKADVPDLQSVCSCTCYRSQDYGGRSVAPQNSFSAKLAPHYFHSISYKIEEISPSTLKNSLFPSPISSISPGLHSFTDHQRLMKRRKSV
fold change (FC) [2],fold change (FC) [4],half-life [8] [min],fold change (FC) [19],SMILES,Activity (Mus musculus [1]) [%],Activity (Mus musculus [5]) [%],inhibition in vivo at 10 mg/kg (Mus musculus [6]) [%],other results
1.5,1.23,–,–,N#C/C(=C\c1ccc(O)c(O)c1)C(=O)O,59.4,21.4,–,Drug metabolism (Liver [3]): Metabolite_Detected
1.54,2.76,< 4,1,CCOC(=O)/C(C#N)=C/c1ccc(O)c(O)c1,21.8,34.6,57.8,Drug metabolism (Liver [20]): Metabolite_Detected
–,–,–,1,O=C(O)/C=C/c1ccc(O)c(O)c1,–,–,–,–

# Further lines, the molecule ahead of its results:
SMILES,fold change (FC) [2],fold change (FC) [4],half-life [8] [min],fold change (FC) [19],Activity (Mus musculus [1]) [%],Activity (Mus musculus [5]) [%],inhibition in vivo at 10 mg/kg (Mus musculus [6]) [%],other results
CCOC(=O)/C(C#N)=C/c1ccoc1,2.09,–,< 4,–,11.9,28.4,55.9,Drug metabolism (Liver [7]): Metabolite_Detected
N#C/C(=C\c1cc2ccccc2[nH]1)C(=O)Nc1ccccc1,–,–,–,–,49.5,49.5,52,fold change (FC) [9]: 0.9; fold change (FC) [10]: 2.16 to 2.2; Activity (Mus musculus [11]): 27.9%; Activity (Mus musculus [12]): 51.2%; fold change (FC) [13]: 1.6; Activity (Mus musculus [14]): 18.7%; Activity (Mus musculus [15]): 39.2%; fold change (FC) [16]: 1.2; Activity (Mus musculus [17]): 33%; Activity (Mus musculus [18]): 0%
